Measured values collected from several papers.
Each line is one published result; the experiments were not run side by side.
Read-out: cell growth or viability

Cc1cc2c(C(N)=O)cccc2n1-c1nc2c(c(NCc3ccccn3)n1)CCCN2  IC50 (RPMI-8226; ATP luminescence; 72 h): 1.4 µM
COc1cc(CNc2ccc(C(=O)O)cc2)ccc1O  IC50 (NCI-H69; resazurin; 72 h): > 100 µM
CC(C)(C)c1cnc(CSc2cnc(NC(=O)C3CCN(C(=O)CCCCCCCCCCN4Cc5cc6c(cc5C4)C(=O)N(C4CCC(=O)NC4=O)C6=O)CC3)s2)o1 (centres unmarked)  IC50 (TC-71; MTT; 72 h): 0.0718 µM
Cc1cc2c(C(N)=O)cccc2n1-c1nc2c(c(NCc3cccnc3)n1)CCCN2  IC50 (RPMI-8226; ATP luminescence; 72 h): 2 µM
CSc1ccc(CNc2ccc(C(=O)O)cc2)cc1  IC50 (NCI-H69; resazurin; 72 h): > 100 µM
Cc1cc2c(C(N)=O)cccc2n1-c1nc2c(c(NCc3cccc(O)c3)n1)CCCN2  IC50 (RPMI-8226; ATP luminescence; 72 h): 0.3 µM
COc1ccc(CNc2ccc(C(=O)O)cc2)cc1OC  IC50 (NCI-H69; resazurin; 72 h): > 100 µM
CC(C)(C)c1cnc(CSc2cnc(NC(=O)C3CCN(C(=O)CCCCCCCCCCCN4Cc5cc6c(cc5C4)C(=O)N(C4CCC(=O)NC4=O)C6=O)CC3)s2)o1 (centres unmarked)  IC50 (TC-71; MTT; 72 h): 0.0799 µM
CC(C)(C)NS(=O)(=O)c1cccc(C(=O)N2CC3(CCC4(CC4)CC3)c3cc(NS(C)(=O)=O)ccc32)c1  IC50 (OVCAR-3; 7 days): 0.011 µM
CC(C)(C)c1cnc(CSc2cnc(NC(=O)C3CCN(C(=O)CCCCCN4Cc5cc6c(cc5C4)C(=O)N(C4CCC(=O)NC4=O)C6=O)CC3)s2)o1 (centres unmarked)  IC50 (TC-71; MTT; 72 h): 0.00471 µM
O=C(O)c1ccc(NCc2cccc([N+](=O)[O-])c2)cc1  IC50 (NCI-H69; resazurin; 72 h): > 100 µM
O=C1CCCC2=C1C(c1c(C(=O)O)[nH]c3ccccc13)c1c(ccc3ccccc13)O2 (centres unmarked)  IC50 (3T3-L1; MTT; 72 h): 24.1 mg/L
Cc1cc2c(C(=O)O)cccc2n1-c1nc2c(c(NCc3ccccc3)n1)CCCN2  IC50 (RPMI-8226; ATP luminescence; 72 h): 0.8 µM
COc1cccc(CNc2ccc(C(=O)O)cc2)c1O  IC50 (NCI-H69; resazurin; 72 h): > 100 µM
CN1C(=O)CCC(N2C(=O)c3cc4c(cc3C2=O)CN(CCCCCCCC(=O)N2CCC(C(=O)Nc3ncc(SCc5ncc(C(C)(C)C)o5)s3)CC2)C4)C1=O (centres unmarked)  IC50 (TC-71; MTT; 72 h): > 1 µM
O=C(O)c1ccc(NCc2ccc(Cl)cc2)cc1  IC50 (NCI-H69; resazurin; 72 h): > 100 µM
CC(C)(C)c1cnc(CSc2cnc(NC(=O)C3CCN(CC(=O)NCCOCCOCCOCCNc4cccc5c4C(=O)N(C4CCC(=O)NC4=O)C5=O)CC3)s2)o1 (centres unmarked)  IC50 (TC-71; MTT; 72 h): 0.0216 µM
Cc1cc2c(C(N)=O)nccc2n1-c1nc2c(c(NCc3ccccc3)n1)CCCN2  IC50 (RPMI-8226; ATP luminescence; 72 h): 4.9 µM
CC(C)(C)c1cnc(CSc2cnc(NC(=O)C3CCN(C(=O)CCCCCCN4Cc5cc6c(cc5C4)C(=O)N(C4CCC(=O)NC4=O)C6=O)CC3)s2)o1 (centres unmarked)  IC50 (TC-71; MTT; 72 h): 0.00958 µM
Cc1cc2c(C(N)=O)cncc2n1-c1nc2c(c(NCc3ccccc3)n1)CCCN2  IC50 (RPMI-8226; ATP luminescence; 72 h): 2.9 µM
